Most compounds without a hit are left out; they make up all but 2.2% or so of the library.
Cneo AK release: causes C. neoformans cell lysis; adenylate kinase release luminescence, 4 h; normalised: neutral wells 0, clomiphene wells 100; lysis activity, % at 15 µM; 0.2% of 360,000 active; AID 651654;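 active means mean lysis activity across replicates of at least 80%, whatever share of replicates individually reach that level; inactive means mean lysis activity below 80%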
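Test system: log-phase Cryptococcus neoformans yeast cells. Input: 5 × 10^6 yeast cells/mL. Medium: fresh YPD growth medium. Doses: single dose. Incubation: static 4 h at 37 °C with compound, 1 h detection. Measured by: luminescent adenylate kinase detection reagent. Read-out: signal increase indicating cell lysis. Benchmarks: Clomiphene.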
PglD inh: blocks C. jejuni PglD acetyltransferase activity; purified PglD enzyme, DTNB colorimetric CoA detection; inhibition, % at 12.5 µM; 0.098% of 360,000 active; in the data active means inhibition above about 16%, passing the limit was not always enough
SUMO Mot1 rescue: SUMOylation pathway inhibition by Mot1-301 growth rescue. S. cerevisiae Mot1-301 growth rescue, ATP luminescence, 38.5C; percent above DMSO median, 100 means doubled. growth rescue, % at 18.8 µM. 1% of 320,000 active. AID 2716;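 active means every valid replicate shows activation above 250% relative to neutral control wells; inactive means the rest, any valid replicate at or below 250%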
Ecoli rRNA inh: inhibits bacterial ribosomal RNA function over humanized ribosomes | E. coli WT GFP vs humanized-ribosome RFP mutants, fluorescence, 24 h; active compounds read low; DMSO median 0, no signal -100 | GFP signal change (wild-type ribosome), % (no concentration beside the values) | 1.6% of 350,000 active | AID 720706;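 active means significant combined selectivity score with lowered wild-type GFP, culture density cut under 30%, mutant RFP and density less affected; inactive means any of these conditions unmet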
Yeast superoxide: lowers age-related superoxide in aged yeast cells; S. cerevisiae aged cells, superoxide DHE fluorescence; active compounds read low; superoxide response (% of plate mean), % at 10 µM; 0.18% of 330,000 active;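 active means superoxide response under a set limit, about three screen SD below normal, cut at about 65% in these data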;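 further: yeast aged for seven days with compound at 30 °C before DHE staining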
A number is an active result; . = inactive; / = no result shown.

SMILES	Cneo AK release	PglD inh	SUMO Mot1 rescue	Ecoli rRNA inh	Yeast superoxide
COC(=O)CCC(=O)Nc1sc(Cc2ccccc2)c(C)c1C(N)=O	/	/	.	.	.
COc1cccc(CN(CC(=O)NCC2CCCO2)C(=O)CCC(=O)Nc2cc(C)on2)c1 (stereo not given)	.	.	/	/	.
Cc1[nH]c2ccccc2c1/C=N/Nc1nncn1N	/	/	.	-30	.
C[C@H](CO)N1C[C@H](C)[C@@H](CN(C)Cc2ccncc2)Oc2cc(C#CC3CC3)ccc2S1(=O)=O	.	.	/	.	/
CO[C@@H]1CN(C)C(=O)c2cc(NC(=O)NC(C)C)ccc2OC[C@H](C)N(Cc2ccccn2)C[C@@H]1C	.	.	/	.	/
O=C(CSc1ccccc1)N/N=C/c1ccccc1O	/	/	.	-18.6	.
O=C(N/N=C\c1coc2ccccc2c1=O)c1ccco1	.	.	461	.	.
Cc1cc(C(=O)N/N=C/c2ccc(-c3cccc([N+](=O)[O-])c3)o2)n[nH]1	.	.	.	.	.
C[C@H]1CN([C@@H](C)CO)C(=O)c2cc(Br)cnc2O[C@@H]1CN(C)Cc1ccccn1	107	.	/	.	/
O=C(COn1nnc2ccc(C(F)(F)F)cc21)Nc1c(Cl)cccc1Cl	/	/	.	-25	.
Oc1c(N=NC(=S)Nc2ccccc2F)c2ccccc2n1Cc1ccccc1Cl	.	.	.	.	.
NNc1nc2c(F)cc(F)cc2s1	.	.	.	-25	.
Nc1nc(Nc2ccccc2F)nc(N2CCOCC2)c1[N+](=O)[O-]	/	/	.	-20	.
O=C(O)c1cc(NN=Nc2ccc(Br)cc2)cc([N+](=O)[O-])c1	/	/	322	.	.
CCOC(=O)c1cc(-c2ccc(N)cc2)sc1N	.	.	.	/	.
O=C(C[C@H]1C=C[C@H](NC(=O)CN2CCOCC2)[C@@H](CO)O1)NCCc1ccncc1	/	/	/	.	/
O=C(O)c1cccc(S(=O)(=O)NCCC(c2ccccc2)c2ccccc2)c1	/	/	.	-27	.
Cc1ccc(NC(=O)c2ccccc2Cl)c(Cl)c1	.	.	.	/	.
CC(C(=O)NC1C=CS(=O)(=O)C1)N1C(=O)/C(=C\c2ccccc2)SC1=S (stereo not given)	.	.	.	-16	.
COc1cc(/C=N/n2cnnc2)ccc1OS(=O)(=O)c1ccccc1[N+](=O)[O-]	.	.	.	-19	.
CNC(=S)NNC(=O)Cc1ccc(OC)cc1	.	.	.	.	.
COc1cc(OC)c2c(-c3cccc(-c4ccc(O)cc4)c3)cc(=O)oc2c1	.	.	/	-23.7	.
C[C@@H]1CCCCO[C@H](CN(C)C(=O)Nc2cccc3ccccc23)[C@H](C)CN([C@@H](C)CO)C(=O)c2cc(NC(=O)NC3CCCCC3)ccc2O1	.	.	/	.	/
CCn1cc(C(=O)N2CCCC2)c(=O)c2cc(S(=O)(=O)N3CC(C)CC(C)C3)ccc21 (stereo not given)	.	.	302.5	.	.
CCCN(C)C[C@H]1OCCCC[C@@H](C)Oc2ccc(NC(=O)c3ccccc3)cc2C(=O)N([C@@H](C)CO)C[C@H]1C	/	/	/	.	/
SMILES	Cneo AK release	PglD inh	SUMO Mot1 rescue	Ecoli rRNA inh	Yeast superoxide
Cc1nn2c(N3CCOCC3)cc(C(C)C)nc2c1-c1ccccc1	.	.	.	.	.
CC(C)CN(C(=O)CCC(=O)OCC(=O)N(C)c1ccccc1)c1c(N)n(CC(C)C)c(=O)[nH]c1=O	.	.	515	.	.
C[C@H]1CN([C@@H](C)CO)C(=O)c2cc(C#CC3CCCC3)cnc2O[C@@H]1CN(C)C(=O)Nc1ccccc1	.	.	/	.	/
CCOC(=O)c1c(C)[nH]c(C)c1C(=O)CSc1nc2ccccc2[nH]1	.	.	452.6	/	.
Oc1ccccc1	/	/	/	.	/
CCc1ccc(Nc2cnn(C34CC5CC(CC(CC(=O)O)(C5)C3)C4)c(=O)c2Cl)cc1	.	.	.	-27.2	.
COc1ccc(-c2nc3ccccc3nc2-c2ccccc2)cc1	.	.	.	.	.
O=C(Cc1ccccc1)N[C@H]1C=C[C@@H](CC(=O)N2CCCCC2)O[C@@H]1CO	.	.	/	.	/
O=C(C[C@@H]1CC[C@H](NC(=O)c2ccncc2)[C@H](CO)O1)Nc1ccc(-c2ccccc2)cc1	/	/	/	.	/
